# Laboratory results reported in ChEMBL document CHEMBL1123371, “5-HT1 and 5-HT2 binding characteristics of some quipazine analogues” (J Med Chem, 1986).
# Calls of active or inactive are those of the source. No cut-off for these calls is given here.
# Tests used:
# [1] = Displacement of [3H]5-HT from 5-hydroxytryptamine 1 receptor of rat cortical membrane homogenates
# [2] = system: Rattus norvegicus; assay: Stimulus generalization studies in TFMPP trained animals and the number of animals responding /number to receive dose of drug was determined at dose of 1 mg/kg; 3/3; format: functional
# Method in brief: (§1)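 Male Sprague-Dawley rats (n = 6) trained to discriminate 0.5 mg/kg TFMPP HCl from saline on a two-lever operant task, VI 15-s food reward. Challenge doses were given ip in random order 15 min before a 2.5-min extinction test, with at least three training sessions between tests. Fewer than five total responses was scored as disruption.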
# [3] = system: Rattus norvegicus; assay: Stimulus generalization studies in TFMPP trained animals and the number of animals responding /number to receive dose of drug was determined at dose of 3 mg/kg; 2/3; format: functional
# [4] = system: Rattus norvegicus; assay: Stimulus generalization studies in TFMPP trained animals and the number of animals responding /number to receive dose of drug was determined at dose of 3.5 mg/kg; 2/3; format: functional
# [5] = system: Rattus norvegicus; assay: Compound was evaluated in stimulus generalization studies in DOM trained animals and the number of animals responding /number ot receive dose of drug at dose of 5.0 mg/kg; 3/4; format: functional
# Method in brief: (§2)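 Male Sprague-Dawley rats (n = 10) trained to discriminate 1.0 mg/kg DOM HCl from saline on a two-lever operant task, VI 15-s food reinforcement. Test doses were given ip in random order, 15 min pre-session, with at least three training sessions between tests. Responding was scored in a 2.5-min extinction session. Rats with fewer than five total responses were counted as disrupted.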
# [6] = system: Rattus norvegicus; assay: Stimulus generalization studies in TFMPP trained animals and the number of animals responding /number to receive dose of drug was determined at dose of 4.0 mg/kg; 0/3; format: functional
# [7] = system: Rattus norvegicus; assay: Compound was evaluated in stimulus generalization studies in DOM trained animals and the number of animals responding /number ot receive dose of drug at dose of 0.6 mg/kg; 3/3; format: functional; method in brief: as §2
# [8] = system: Rattus norvegicus; assay: Compound was evaluated in stimulus generalization studies in DOM trained animals and the number of animals responding /number ot receive dose of drug at dose of 2.5 mg/kg; 4/4; format: functional; method in brief: as §2
# [9] = system: Rattus norvegicus; assay: Compound was evaluated in stimulus generalization studies in DOM trained animals and the number of animals responding /number ot receive dose of drug at dose of 3.5 mg/kg; 4/4; format: functional; method in brief: as §2
# [10] = species on record: Rattus norvegicus; assay: Compound was tested for the doses at which the animals would be expected to make approximately 50% of their responses on the DOM-appropriate lever; format: functional
# Method in brief: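 DOM-trained rats (1.0 mg/kg DOM HCl vs saline, two-lever, VI 15 s, food) were given ip doses 15 min before a 2.5-min extinction session. Where >80% of responses fell on the DOM lever (generalization), the dose expected to give about 50% DOM-lever responding was calculated from dose–response data and reported with 95% confidence limits.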
# [11] = system: Rattus norvegicus; assay: Compound was evaluated in tests of stimulus generalization using animals trained to discriminate DOM from saline, and the drug appropriate responding at dose of 0.6 mg/kg; format: functional; method in brief: as §2
# [12] = system: Rattus norvegicus; assay: Compound was evaluated in tests of stimulus generalization using animals trained to discriminate DOM from saline, and the drug appropriate responding at dose of 2.5 mg/kg; format: functional; method in brief: as §2
# [13] = system: Rattus norvegicus; assay: Compound was evaluated in tests of stimulus generalization using animals trained to discriminate DOM from saline, and the drug appropriate responding at dose of 3.5 mg/kg; format: functional; method in brief: as §2
# [14] = system: Rattus norvegicus; assay: Compound was evaluated in tests of stimulus generalization using animals trained to discriminate DOM from saline, and the drug appropriate responding at dose of 5.0 mg/kg; format: functional; method in brief: as §2
# [15] = system: Rattus norvegicus; assay: Compound was evaluated in stimulus generalization test using animals trained to discriminate TFMPP from saline, and the drug appropriate responding at dose of 1.0 mg/kg; format: functional; method in brief: as §1
# [16] = system: Rattus norvegicus; assay: Compound was evaluated in stimulus generalization test using animals trained to discriminate TFMPP from saline, and the drug appropriate responding at dose of 3.0 mg/kg; format: functional; method in brief: as §1
# [17] = system: Rattus norvegicus; assay: Compound was evaluated in stimulus generalization test using animals trained to discriminate TFMPP from saline, and the drug appropriate responding at dose of 3.5 mg/kg; format: functional; method in brief: as §1
# [18] = system: Rattus norvegicus; assay: Compound was evaluated in stimulus generalization test using animals trained to discriminate TFMPP from saline, and the drug appropriate responding at dose of 4.0 mg/kg; Not responding; format: functional, organism-based; design: dose 4 mg/kg; method in brief: as §1
# [19] = system: Rattus norvegicus; assay: Compound was evaluated in tests of stimulus generalization using animals trained to discriminate DOM from saline, and the mean responses per min at dose of 2.5 mg/kg; format: functional; method in brief: as §2
# [20] = system: Rattus norvegicus; assay: Compound was evaluated in tests of stimulus generalization using animals trained to discriminate DOM from saline, and the mean responses per min at dose of 3.5 mg/kg; format: functional; method in brief: as §2
# [21] = system: Rattus norvegicus; assay: Compound was evaluated in tests of stimulus generalization using animals trained to discriminate DOM from saline, and the mean responses per min at dose of 5.0 mg/kg; format: functional; method in brief: as §2
# [22] = system: Rattus norvegicus; assay: Compound was evaluated in stimulus generalization test using animals trained to discriminate TFMPP from saline, and the mean responses per min at dose of 1.0 mg/kg; format: functional; method in brief: as §1
# [23] = system: Rattus norvegicus; assay: Compound was evaluated in stimulus generalization test using animals trained to discriminate TFMPP from saline, and the mean responses per min at dose of 3.0 mg/kg; format: functional; method in brief: as §1
# [24] = system: Rattus norvegicus; assay: Compound was evaluated in stimulus generalization test using animals trained to discriminate TFMPP from saline, and the mean responses per min at dose of 3.5 mg/kg; format: functional; method in brief: as §1
# [25] = system: Rattus norvegicus; assay: Compound was evaluated in tests of stimulus generalization using animals trained to discriminate DOM from saline, and the mean responses per min at dose of 0.6 mg/kg; format: functional; method in brief: as §2
# [26] = target: Serotonin 2 (5-HT2) receptor (Rattus norvegicus, UniProt P30994+P08909+P14842); assay: Displacement of [3H]ketanserin from 5-hydroxytryptamine 2 receptor of rat cortical membrane homogenates
structure (smiles),measurement,setting,value
c1ccc2cc(N3CCNCC3)ccc2c1,Ki,[1],265 nM
same,Activity,[2],3
same,Activity,[3],2
same,Activity,[4],2
same,Activity,[5],3
same,Activity,[6],0
same,Activity,[7],3
same,Activity,[8],4
same,Activity,[9],4
same,ED50,[10],2.9 mg/kg
same,Drug responding,[11],3%
same,Drug responding,[12],33%
same,Drug responding,[13],71%
same,Drug responding,[14],88%
same,Drug responding,[15],6%
same,Drug responding,[16],12%
same,Drug responding,[17],25%
same,Drug responding,[18],inactive
same,Mean response/min,[19],16.8
same,Mean response/min,[20],8
same,Mean response/min,[21],8.7
same,Mean response/min,[22],20.6
same,Mean response/min,[23],7
same,Mean response/min,[24],7
same,Mean response/min,[25],16.1
same,Ki,[26],70 nM
